# This is a sample that favours compounds with a hit; in the whole collection about 4.1% have one here.
# FLuc inh counter – firefly luciferase enzyme inhibitors, primary screen, artefact control for luciferase-based inhibitor screens, biochemical, luminescence, ATPLite | Luciferin 4-monooxygenase (Photinus pyralis), P08659 | 10 min | inhibition, % at 10 µM | 200,000 compounds, 1.5% hits | AID 1006, 2008;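 active = inhibition above about 50% when tested at 10 µM, limit read from the data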
# Target sequence (P08659 whole entry, looked up): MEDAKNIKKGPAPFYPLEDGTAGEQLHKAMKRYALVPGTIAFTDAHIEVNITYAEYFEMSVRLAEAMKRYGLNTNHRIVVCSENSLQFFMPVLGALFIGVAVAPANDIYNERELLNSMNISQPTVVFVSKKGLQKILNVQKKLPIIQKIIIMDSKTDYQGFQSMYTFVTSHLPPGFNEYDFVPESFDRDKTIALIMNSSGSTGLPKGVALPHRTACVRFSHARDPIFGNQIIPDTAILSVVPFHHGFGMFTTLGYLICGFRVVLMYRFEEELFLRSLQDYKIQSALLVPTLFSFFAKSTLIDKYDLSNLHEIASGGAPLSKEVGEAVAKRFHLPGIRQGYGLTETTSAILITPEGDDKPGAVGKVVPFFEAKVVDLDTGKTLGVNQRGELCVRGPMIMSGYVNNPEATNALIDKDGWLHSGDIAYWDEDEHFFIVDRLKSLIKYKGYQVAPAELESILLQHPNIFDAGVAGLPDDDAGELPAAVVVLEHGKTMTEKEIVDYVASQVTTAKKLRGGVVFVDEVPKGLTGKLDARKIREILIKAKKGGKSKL
# STAT1 activator – STAT1 signaling activators, primary screen, cell-based, HTS, luciferase reporter; activation (% of control), % at 5.5 µM; NIH 3T3 STAT1-luciferase reporter, IFN-gamma, luminescence; 100% = IFN-gamma alone, no compound; 200,000 compounds, 2.6% hits;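 active = activation above the screen-wide mean activation plus 3 SD, cut at about 130% in these data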;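 also: raw ratio to IFN-gamma control signal so 100% means no change and 0% no light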
# NF-kB expr up – activators of NF-kB expression in neurons, primary screen, cell-based, HTS; human neuronal cells, NF-kB reporter expression; stronger effect = higher value; fold change at 12.5 µM; 190,000 compounds, 1.6% hits; in the data active = fold change above about 3.3
# APP 5'UTR act – activators of APP 5'UTR luciferase reporter, primary screen, SH-SY5Y cells; SH-SY5Y APP 5'UTR luciferase reporter, luminescence; zero percent = DMSO vehicle wells; activation, % at 2 µM; 190,000 compounds, 1% hits; AID 1276, 2008;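 active = activation above a set limit, based on mean plus 3 SD of controls, cut at about 140% in these data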
# FLuc stim CS – FLuc activators, initial screening, artefact control for FLuc-dependent activation tests, biochemical, ATPlite luminescence | ATPlite luciferase biochemical, 10 min; 0 = ATP-free wells, 1 = DMSO control | Luciferin 4-monooxygenase (Photinus pyralis), P08659 | 200,000 tested, under 10 active | activation factor at 10 µM;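 active = luciferase activation factor, scaled between plate controls, of at least 2 with compound at 10 µM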
#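 Assay system: Luciferase/luciferin detection reagent, cell-free biochemical luciferase assay / Also added: ATP substrate / Schedule: 10 min at ambient temperature / Measured by: luminescence measurement of luciferase light output / Benchmarks: low control with PBS replacing ATP, high control enzyme plus ATP without compound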
# STAT1 activ conf – STAT1 signaling activators, confirmation, cell-based, HTS, luciferase reporter. 1,200 compounds, 97% hits. shares compounds with STAT1 activator. activation (% of control), % at 5.7 µM. NIH 3T3 STAT1-luciferase reporter, IFN-gamma potentiation, luminescence; 100% = IFN-gamma EC80 alone, no compound;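 active = activation above a set limit carried over from the earlier primary STAT1 screen, cut at about 140% in these data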;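 also: simple ratio to median IFN-gamma plus DMSO wells so 0% means no light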
# NFkB act STAT1ct – NF-kB reporter activators, TNF-alpha stimulated, counter-screen for STAT1 activator project, cell-based, HEK293T, luciferase luminescence | shares compounds with STAT1 activator | 100% = TNF-alpha with vehicle only | activation (% of control), % at 5.7 µM | 1,200 compounds, 43% hits;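 active = activation above the mean of solvent-only control wells plus 3 SD, set per campaign, cut at about 130% in these data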;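 also: TNF-alpha given at a submaximal dose yielding about 80% of full reporter signal; values are well signal over median control so 100% means no change and 0% no light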
# STAT3 act STAT1c – STAT3 reporter activation by STAT1 hits, confirmation, counter-screen for STAT1 activator project, U3A cells, luciferase, luminescence | shares compounds with STAT1 activator | IL-6; cells lack STAT1; 100 = IL-6 alone, no compound effect | activation (% of control), % at 5.7 µM | 1,200 compounds, 46% hits;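 active = activation above the solvent-only control well mean plus 3 SD, set per plate batch, cut at about 110% in these data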;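 also: 0% = no luminescence and 100% = median IL-6 plus DMSO wells; higher means more STAT3 reporter activation so hits are non-selective activators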
# Starred values were filed as active, the others as inactive; / = not tested or not shown.
SMILES,FLuc inh counter,STAT1 activator,NF-kB expr up,APP 5'UTR act,FLuc stim CS,STAT1 activ conf,NFkB act STAT1ct,STAT3 act STAT1c
Clc1ccc(SCc2cn3cccnc3n2)cc1,4,124,1.8,3,1,/,/,/
Cn1cc(-c2nnc(-c3ccccc3)o2)c2ccccc21,59*,159*,5.2*,130,0.4,258*,118,130*
CC(=O)N(C)C1=C(O)c2ccccc2C(=O)C1=O,-4,106,0.99,-15,1,/,/,/
O=C(Nc1ccon1)c1ccc(OC2CCCC2)cc1,59*,155*,4.5*,93,0.4,166*,129,114*
c1coc(CNCC2OCCc3ccccc32)c1 (stereo unspecified),-7,104,0.9,-2,1.1,/,/,/
CC(NS(=O)(=O)c1ccccc1)C(=O)Nc1nccs1 (stereo unspecified),/,104,0.96,4,/,/,/,/
COc1cccc(C(=O)Nc2cc3c(cc2Cl)OCCCO3)c1,65*,160*,4.3*,136*,0.4,175*,119,98
COc1cccc(-c2noc(-c3cccnc3)n2)c1,44,159*,5.5*,107,0.6,188*,125,121*
CCOC(=O)C1CCN(C(=O)c2ccccc2Oc2ccccc2)CC1,0,99,1.8,12,1,/,/,/
Cc1ccc2nc(-c3ccc(NC(=O)CSc4ccccc4)cc3)[nH]c2c1,7,163*,3.5*,88,0.9,198*,108,107
Cc1ccc(C)c(NC(=O)CCn2cnnn2)c1,0,104,1.1,0,1,/,/,/
CC(C)C(=O)OCC(=O)Nc1ccc(N=Nc2ccccc2)cc1,-3,151*,5.1*,170*,1,184*,140*,117*
O=C(NC(=S)Nc1ccccn1)c1ccc([N+](=O)[O-])cc1,59*,182*,2.1,127,0.4,191*,128,107
COc1cc(-c2cc(C(=O)N3CCN(c4ccccn4)CC3)c3ccccc3n2)cc(OC)c1OC,/,79,0.35,-2,/,/,/,/
COc1ccc(CNC(=O)c2ccc(C(C)C)cc2)cc1,6,151*,3.7*,132,0.9,177*,144*,128*
CCOC(=O)c1ccc(S(=O)(=O)N2CCN(S(=O)(=O)CC)CC2)cc1,-2,104,1,9,1,/,/,/
CCOC(=O)c1ccc(NC(=O)COc2ccc(-n3cnnn3)cc2)cc1,6,101,1.2,6,0.9,/,/,/
CCc1cccc(Nc2cc(C)nc3ncnn23)c1,-12,104,0.84,15,1.1,/,/,/
N/C(=N\OC(=O)c1ccc2c(c1)OCO2)c1ccc(Cl)cc1,84*,153*,5.9*,101,0.2,187*,130,102
Nc1nc(CSCCO)nc(Nc2ccccc2)n1,0,105,1.2,3,1,/,/,/
Cc1ccc(Nc2nc(-c3ccncc3)cs2)cc1,35,175*,2.9,129,0.6,215*,137*,126*
CC(=O)Nc1ccc2c(c1)OCO2,-4,98,1,-4,1,/,/,/
CC(=O)Nc1ccc(N=Nc2ccccc2)cc1,15,152*,5.3*,111,0.8,188*,131,107
